Assay results published in ChEMBL document CHEMBL3860038, “Discovery of (R,E)-N-(7-Chloro-1-(1-[4-(dimethylamino)but-2-enoyl]azepan-3-yl)-1H-benzo[d]imidazol-2-yl)-2-methylisonicotinamide (EGF816), a Novel, Potent, and WT Sparing Covalent Inhibitor of Oncogenic (L858R, ex19del) and Resistant (T790M) EGFR Mutants for the Treatment of EGFR Mutant …” (J Med Chem, 2016).
In brackets after ≈: the same amount, converted by molar mass.

Assays:
[1] = target: T1, Epidermal growth factor receptor (Homo sapiens, UniProt P00533, L858R/T790M); assay: Inhibition of N-terminal 6x-HIS-tagged human recombinant EGFR (696 to 1022 residues) L858R/T790M mutant expressed in Sf9 cells pre-incubated for 0 mins followed by 1 mM ATP addition by HTRF assay
Outline: (§1)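 HTRF kinase assay on the EGFR L858R-T790M kinase domain at 1 mM ATP. Compound with either no preincubation or a 90 min enzyme/compound preincubation.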

[2] = target: T1, Epidermal growth factor receptor; assay: Inhibition of N-terminal 6x-HIS-tagged human recombinant EGFR (696 to 1022 residues) L858R/T790M mutant expressed in Sf9 cells pre-incubated for 90 mins followed by 1 mM ATP addition by HTRF assay; outline: as §1
[3] = Glutathione reactivity assessed as GSH adduct formation incubated for 1 hr using 10 mM glutathione
Outline: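 Compound incubated 1 h with 10 mM glutathione; GSH adduct formation measured.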

[4] = target: T2, Epidermal growth factor receptor (Homo sapiens, UniProt P00533, L858R); assay: Inhibition of EGFR L858R mutant phosphorylation in human patient derived H3255 cells incubated for 3 hrs by ELISA method; format: cell-based
[5] = target: T3, Epidermal growth factor receptor (Homo sapiens, UniProt P00533); assay: Inhibition of wild type EGFR phosphorylation in human HaCaT cells incubated for 3 hrs by ELISA method; format: cell-based
[6] = target: T1, Epidermal growth factor receptor; assay: Inhibition of EGFR L858R/T790M mutant phosphorylation in human patient derived H1975 cells incubated for 3 hrs by ELISA method; format: cell-based
[7] = Inhibition of EGFR E746 to A750 deletion mutant phosphorylation in human patient derived HCC827 cells incubated for 3 hrs by ELISA method; format: cell-based; settings: HCC827, 3 h
Outline: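 HCC827 cells plated at 7500/well in 5% FBS/RPMI and left overnight at 37 °C. Then 3 h with a 12-point compound dilution series, no EGF stimulation. Lysed in Triton/protease/phosphatase-inhibitor buffer. Phospho-EGFR (Y1173) read by sandwich ELISA: anti-EGFR capture, anti-phospho-EGFR, anti-rabbit-HRP, chemiluminescence. IC50 from at least duplicates.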

[8] = Time duration during which free plasma concentration stays above in-vitro IC50 level in human NCI-H1975 cells xenografted Foxn1 nude mouse at 25 mg/kg, po qd for 5 days; format: ADME, organism-based; settings: in vivo, 120 h
Outline: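 H1975 xenografts in Foxn1 nude mice, oral dosing once daily for 5 days. Plasma sampled after the last dose on day 5, at 30 min, 3 h, 7 h and 24 h. Free drug exposure was compared with in vitro cellular IC50 across the dosing interval.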

Mus musculus = assay: Toxicity in human NCI-H1975 cells xenografted Foxn1 nude mouse assessed as change in body weight at 25 mg/kg, po qd for 5 days (reference value: […]); format: organism-based; settings: in vivo, 120 h
[9] = Antitumor activity against human NCI-H1975 cells xenografted in Foxn1 nude mouse assessed as reduction in tumor volume at 25 mg/kg, po qd for 5 days relative to untreated control; format: functional
Outline: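 Female Foxn1 nude mice, H1975 cells inoculated subcutaneously. Randomized into groups once tumors reached 150−200 mm³, then dosed by oral gavage once daily for 5 days in 0.5% MC/0.5% Tween80 suspension (10 μL/g). Tumor volumes by caliper, (length × width × width)/2. %T/C = 100 × ΔT/ΔC, or % regression = 100 × ΔT/T_initial when ΔT < 0. Body weight recorded daily.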

[10] = target: T2, Epidermal growth factor receptor; assay: Inhibition of N-terminal 6x-HIS-tagged human recombinant EGFR (696 to 1022 residues) L858R mutant expressed in Sf9 cells pre-incubated for 90 mins followed by 10 uM ATP addition by HTRF assay
[11] = target: T1, Epidermal growth factor receptor; assay: Inhibition of N-terminal 6x-HIS-tagged human recombinant EGFR (696 to 1022 residues) L858R/T790M mutant expressed in Sf9 cells pre-incubated for 90 mins followed by 10 uM ATP addition by HTRF assay
[12] = target: T3, Epidermal growth factor receptor; assay: Inhibition of N-terminal 6x-HIS-tagged wild type human recombinant EGFR (696 to 1022 residues) expressed in Sf9 cells pre-incubated for 90 mins followed by 10 uM ATP addition by HTRF assay
Cytochrome P450 3A4 = Cytochrome P450 3A4 (Homo sapiens, UniProt P08684); assay: Inhibition of CYP3A4 (unknown origin); format: ADME
Cytochrome P450 2D6 = Cytochrome P450 2D6 (Homo sapiens, UniProt P10635); assay: Inhibition of CYP2D6 (unknown origin); format: ADME
Cytochrome P450 2C9 = Cytochrome P450 2C9 (Homo sapiens, UniProt P11712); assay: Inhibition of CYP2C9 (unknown origin); format: ADME
[13] = AUC in balb/c mouse at 20 mg/kg, po by liquid chromatography-tandem mass spectrometry; format: ADME, organism-based; settings: in vivo
Outline: (§2)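 Rodent PK in male balb/c mice and male Wistar rats; plasma drug levels by LC-MS/MS. Mouse oral dosing at 20 mg/kg, with compounds given as a 0.5% methylcellulose/0.5% Tween 80 suspension or as solutions (PEG300/D5W, or ethanol/PEG300 with Solutol or D5W), depending on compound.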

[14] = Oral bioavailability in balb/c mouse at 20 mg/kg by liquid chromatography-tandem mass spectrometry; format: ADME, organism-based; settings: in vivo; outline: as §2
[15] = Aqueous solubility of the compound at pH 6.8; format: physicochemical
[16] = Clearance in balb/c mouse at 5 mg/kg, iv by liquid chromatography-tandem mass spectrometry; format: ADME, organism-based; settings: in vivo; outline: as §2
[17] = Intrinsic clearance in human liver microsomes; format: ADME; settings: read-out: CLH
[18] = Intrinsic clearance in mouse liver microsomes; format: ADME; settings: read-out: CLH

T3 sequence (P00533 whole entry): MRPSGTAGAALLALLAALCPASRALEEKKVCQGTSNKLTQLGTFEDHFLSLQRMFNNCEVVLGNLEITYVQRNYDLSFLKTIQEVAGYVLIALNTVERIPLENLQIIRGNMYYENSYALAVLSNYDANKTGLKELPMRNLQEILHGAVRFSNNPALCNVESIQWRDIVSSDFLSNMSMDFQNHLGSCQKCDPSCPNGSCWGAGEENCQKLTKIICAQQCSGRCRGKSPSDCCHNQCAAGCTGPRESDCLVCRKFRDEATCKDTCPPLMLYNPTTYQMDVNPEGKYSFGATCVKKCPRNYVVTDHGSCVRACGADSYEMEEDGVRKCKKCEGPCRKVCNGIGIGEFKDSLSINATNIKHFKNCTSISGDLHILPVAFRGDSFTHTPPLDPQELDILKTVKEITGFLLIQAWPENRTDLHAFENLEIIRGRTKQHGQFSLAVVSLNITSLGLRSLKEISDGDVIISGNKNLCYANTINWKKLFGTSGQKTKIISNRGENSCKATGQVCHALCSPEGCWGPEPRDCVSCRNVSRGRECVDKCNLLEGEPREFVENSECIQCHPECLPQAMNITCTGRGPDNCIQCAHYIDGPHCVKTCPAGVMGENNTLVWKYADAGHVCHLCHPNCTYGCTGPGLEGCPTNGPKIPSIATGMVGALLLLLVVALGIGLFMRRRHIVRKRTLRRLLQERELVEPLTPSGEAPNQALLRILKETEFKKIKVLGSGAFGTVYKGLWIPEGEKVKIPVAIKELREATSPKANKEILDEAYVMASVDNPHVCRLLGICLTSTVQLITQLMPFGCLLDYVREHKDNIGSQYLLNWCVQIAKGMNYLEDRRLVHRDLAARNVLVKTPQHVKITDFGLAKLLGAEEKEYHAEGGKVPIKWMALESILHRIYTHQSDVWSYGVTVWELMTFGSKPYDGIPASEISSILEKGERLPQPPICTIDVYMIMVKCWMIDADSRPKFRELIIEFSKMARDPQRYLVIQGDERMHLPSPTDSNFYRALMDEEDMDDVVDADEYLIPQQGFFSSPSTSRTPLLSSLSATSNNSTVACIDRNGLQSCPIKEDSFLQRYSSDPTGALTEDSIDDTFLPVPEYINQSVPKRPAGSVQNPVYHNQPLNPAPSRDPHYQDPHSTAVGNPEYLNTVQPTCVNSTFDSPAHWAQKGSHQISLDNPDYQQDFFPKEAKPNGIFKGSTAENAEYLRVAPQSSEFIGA
T2 sequence (P00533 25-1210 L858R limits assumed): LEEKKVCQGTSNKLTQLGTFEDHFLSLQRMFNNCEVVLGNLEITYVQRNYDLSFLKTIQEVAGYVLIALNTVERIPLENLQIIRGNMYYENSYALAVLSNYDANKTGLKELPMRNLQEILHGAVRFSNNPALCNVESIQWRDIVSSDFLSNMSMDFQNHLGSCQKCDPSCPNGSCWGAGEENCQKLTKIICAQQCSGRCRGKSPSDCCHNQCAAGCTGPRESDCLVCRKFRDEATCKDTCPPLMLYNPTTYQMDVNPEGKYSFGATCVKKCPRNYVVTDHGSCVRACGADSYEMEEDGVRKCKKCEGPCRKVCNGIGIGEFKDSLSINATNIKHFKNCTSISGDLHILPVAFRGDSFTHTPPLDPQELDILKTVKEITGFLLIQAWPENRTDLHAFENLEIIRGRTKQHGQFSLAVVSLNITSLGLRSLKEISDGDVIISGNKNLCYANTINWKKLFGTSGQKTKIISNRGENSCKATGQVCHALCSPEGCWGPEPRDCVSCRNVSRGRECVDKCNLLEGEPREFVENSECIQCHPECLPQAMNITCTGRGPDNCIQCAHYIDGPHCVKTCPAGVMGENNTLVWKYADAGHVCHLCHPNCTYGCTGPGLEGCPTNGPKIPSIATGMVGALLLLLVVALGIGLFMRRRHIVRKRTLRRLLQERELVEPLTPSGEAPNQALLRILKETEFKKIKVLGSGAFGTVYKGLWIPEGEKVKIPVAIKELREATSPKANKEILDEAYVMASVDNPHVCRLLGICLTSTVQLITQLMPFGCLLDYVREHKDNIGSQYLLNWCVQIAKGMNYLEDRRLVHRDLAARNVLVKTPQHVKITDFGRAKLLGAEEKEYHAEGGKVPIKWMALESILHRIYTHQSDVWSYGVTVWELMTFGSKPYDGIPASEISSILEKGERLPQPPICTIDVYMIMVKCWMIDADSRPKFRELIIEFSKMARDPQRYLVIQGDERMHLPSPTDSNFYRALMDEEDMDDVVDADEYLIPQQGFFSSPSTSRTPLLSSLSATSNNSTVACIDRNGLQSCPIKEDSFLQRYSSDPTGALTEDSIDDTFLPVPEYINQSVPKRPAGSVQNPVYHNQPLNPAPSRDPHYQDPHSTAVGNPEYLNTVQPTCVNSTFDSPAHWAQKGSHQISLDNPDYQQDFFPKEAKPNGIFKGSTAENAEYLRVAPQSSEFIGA
T1 sequence (P00533 25-1210 T790M/L858R limits assumed): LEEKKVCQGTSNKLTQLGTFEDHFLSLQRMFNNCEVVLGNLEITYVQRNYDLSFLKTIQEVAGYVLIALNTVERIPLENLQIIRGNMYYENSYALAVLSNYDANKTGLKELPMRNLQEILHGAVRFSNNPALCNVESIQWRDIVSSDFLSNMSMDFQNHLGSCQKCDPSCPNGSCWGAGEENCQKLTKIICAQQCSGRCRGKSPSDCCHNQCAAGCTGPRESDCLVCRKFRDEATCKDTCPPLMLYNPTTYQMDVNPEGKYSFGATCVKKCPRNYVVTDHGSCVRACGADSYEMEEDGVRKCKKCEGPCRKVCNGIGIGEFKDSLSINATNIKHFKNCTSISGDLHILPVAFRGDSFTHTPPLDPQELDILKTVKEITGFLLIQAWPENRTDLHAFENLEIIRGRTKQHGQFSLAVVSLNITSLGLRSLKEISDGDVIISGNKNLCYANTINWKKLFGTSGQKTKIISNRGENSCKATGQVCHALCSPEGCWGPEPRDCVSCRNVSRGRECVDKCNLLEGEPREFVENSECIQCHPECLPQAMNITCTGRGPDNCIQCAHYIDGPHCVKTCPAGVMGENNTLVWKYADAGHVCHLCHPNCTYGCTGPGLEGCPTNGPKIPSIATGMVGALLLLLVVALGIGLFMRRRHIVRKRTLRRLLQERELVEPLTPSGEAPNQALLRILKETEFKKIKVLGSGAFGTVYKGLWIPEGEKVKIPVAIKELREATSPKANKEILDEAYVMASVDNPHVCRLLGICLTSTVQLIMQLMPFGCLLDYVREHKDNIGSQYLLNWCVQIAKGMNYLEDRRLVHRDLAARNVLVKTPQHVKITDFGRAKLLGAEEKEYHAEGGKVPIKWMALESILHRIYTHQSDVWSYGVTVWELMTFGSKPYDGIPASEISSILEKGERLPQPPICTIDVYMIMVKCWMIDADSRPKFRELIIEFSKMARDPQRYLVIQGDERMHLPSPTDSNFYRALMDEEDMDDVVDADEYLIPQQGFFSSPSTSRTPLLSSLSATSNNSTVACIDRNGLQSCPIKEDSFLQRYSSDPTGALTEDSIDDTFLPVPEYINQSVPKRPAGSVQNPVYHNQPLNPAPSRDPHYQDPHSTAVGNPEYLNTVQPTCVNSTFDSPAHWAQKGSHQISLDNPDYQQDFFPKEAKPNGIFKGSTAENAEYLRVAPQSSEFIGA
Sequence of Cytochrome P450 2C9 (P11712 whole entry): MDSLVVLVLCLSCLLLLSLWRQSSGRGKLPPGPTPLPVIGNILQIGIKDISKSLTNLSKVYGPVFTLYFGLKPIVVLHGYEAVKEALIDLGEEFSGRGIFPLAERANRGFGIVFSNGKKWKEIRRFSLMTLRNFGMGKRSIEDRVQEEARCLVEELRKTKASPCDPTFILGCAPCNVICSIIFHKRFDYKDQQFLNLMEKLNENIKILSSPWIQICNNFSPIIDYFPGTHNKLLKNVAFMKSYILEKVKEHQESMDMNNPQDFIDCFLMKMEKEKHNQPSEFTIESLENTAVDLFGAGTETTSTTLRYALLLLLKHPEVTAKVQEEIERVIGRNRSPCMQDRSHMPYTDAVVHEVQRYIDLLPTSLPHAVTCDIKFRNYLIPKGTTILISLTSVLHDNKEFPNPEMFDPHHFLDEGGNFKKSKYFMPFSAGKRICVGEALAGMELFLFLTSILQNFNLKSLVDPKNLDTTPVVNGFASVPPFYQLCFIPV
Sequence of Cytochrome P450 3A4 (P08684 whole entry): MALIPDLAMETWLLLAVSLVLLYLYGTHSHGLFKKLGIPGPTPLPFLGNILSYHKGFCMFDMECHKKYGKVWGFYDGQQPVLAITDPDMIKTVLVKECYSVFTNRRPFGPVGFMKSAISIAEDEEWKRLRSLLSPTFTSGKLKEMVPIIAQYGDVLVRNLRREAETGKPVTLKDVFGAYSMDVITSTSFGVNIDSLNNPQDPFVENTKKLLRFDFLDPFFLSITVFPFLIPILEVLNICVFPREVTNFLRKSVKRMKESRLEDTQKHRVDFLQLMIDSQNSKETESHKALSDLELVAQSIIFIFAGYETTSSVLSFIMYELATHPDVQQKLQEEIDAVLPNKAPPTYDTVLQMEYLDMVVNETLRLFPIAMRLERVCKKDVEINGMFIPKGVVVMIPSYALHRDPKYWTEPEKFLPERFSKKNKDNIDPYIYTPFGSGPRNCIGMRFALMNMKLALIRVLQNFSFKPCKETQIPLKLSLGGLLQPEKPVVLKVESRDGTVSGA
Sequence of Cytochrome P450 2D6 (P10635 whole entry): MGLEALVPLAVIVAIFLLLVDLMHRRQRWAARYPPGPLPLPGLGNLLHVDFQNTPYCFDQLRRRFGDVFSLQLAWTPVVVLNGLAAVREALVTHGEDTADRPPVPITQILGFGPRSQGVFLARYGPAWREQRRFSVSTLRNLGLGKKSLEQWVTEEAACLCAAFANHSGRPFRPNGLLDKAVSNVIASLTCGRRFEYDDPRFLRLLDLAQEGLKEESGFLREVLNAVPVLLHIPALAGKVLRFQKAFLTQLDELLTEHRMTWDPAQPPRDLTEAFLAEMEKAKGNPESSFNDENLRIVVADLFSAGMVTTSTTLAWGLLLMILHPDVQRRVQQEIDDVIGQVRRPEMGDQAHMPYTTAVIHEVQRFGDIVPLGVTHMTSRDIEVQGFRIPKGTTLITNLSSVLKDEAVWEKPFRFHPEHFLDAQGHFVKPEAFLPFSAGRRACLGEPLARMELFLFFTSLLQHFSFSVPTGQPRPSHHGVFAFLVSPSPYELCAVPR

## C=CC(=O)Nc1ccccc1-n1c(NC(=O)c2cccc(C(F)(F)F)c2)nc2cc(C)ccc21
[1]
  IC50: > 50 µM
[2]
  IC50: > 32.8 µM

## C=CC(=O)N[C@H]1CCCC[C@H]1n1c(NC(=O)c2cccc(C(F)(F)F)c2)nc2cc(C)ccc21 (racemic)
[1]
  IC50: > 50 µM
[2]
  IC50: > 50 µM

## Cc1cc(C(=O)Nc2nc3cccc(Cl)c3n2[C@@H]2CCCCN(C(=O)/C=C/CN(C)C)C2)ccn1
[3]
  Drug metabolism: < 5%

## C=CC(=O)N[C@@H]1CCCC[C@H]1n1c(NC(=O)c2cccc(C(F)(F)F)c2)nc2cc(C)ccc21 (racemic)
[1]
  IC50: > 50 µM
[2]
  IC50: > 50 µM

## C=CC(=O)N[C@H]1CC[C@@H](n2c(NC(=O)c3cccc(C(F)(F)F)c3)nc3cc(C)ccc32)CC1
[1]
  IC50: > 50 µM
[2]
  IC50: > 50 µM

## C=CC(=O)N1CCCC(n2c(NC(=O)c3cccc(C(F)(F)F)c3)nc3cc(C)ccc32)CC1 (stereo not given)
[1]
  IC50: > 50 µM
[2]
  IC50: > 50 µM

## C=CC(=O)N1CCCCC(n2c(NC(=O)c3cccc(C(F)(F)F)c3)nc3cc(C)ccc32)C1 (stereo not given)
[4]
  IC50: 0.0749 µM
[5]
  IC50: 4.33 µM
[1]
  IC50: 0.83 µM
[6]
  IC50: 0.0061 µM
[2]
  IC50: < 0.002 µM
[7]
  IC50: 0.0159 µM

## C=CC(=O)N1CCC(n2c(NC(=O)c3cccc(C(F)(F)F)c3)nc3cc(C)ccc32)C1 (stereo not given)
[1]
  IC50: > 50 µM
[2]
  IC50: > 50 µM

## C=CC(=O)N1CCC(n2c(NC(=O)c3cccc(C(F)(F)F)c3)nc3cc(C)ccc32)CC1
[1]
  IC50: > 37.7 µM
[2]
  IC50: 16.5 µM

## C=CC(=O)N1CC(n2c(NC(=O)c3cccc(C(F)(F)F)c3)nc3cc(C)ccc32)C1
[1]
  IC50: > 50 µM
[2]
  IC50: > 50 µM

## C=CC(=O)Nc1ccc(-n2c(NC(=O)c3cccc(C(F)(F)F)c3)nc3cc(C)ccc32)cc1
[1]
  IC50: > 50 µM
[2]
  IC50: > 50 µM

## C=CC(=O)NCCCn1c(NC(=O)c2cccc(C(F)(F)F)c2)nc2cc(C)ccc21
[1]
  IC50: > 50 µM
[6]
  IC50: 0.525 µM
[2]
  IC50: 0.05 µM
[7]
  IC50: 1.65 µM

## CN(C)C/C=C/C(=O)Nc1cc2c(Nc3ccc(F)c(Cl)c3)ncnc2cc1O[C@H]1CCOC1 [AFATINIB]
[8]
  Time: <= 14 hr
Mus musculus
  Activity: -2.4%
[9]
  T/C: 38%
[3]
  Drug metabolism: 60%

## C=CC(=O)N(C)c1cccc(-n2c(NC(=O)c3cccc(C(F)(F)F)c3)nc3cc(C)ccc32)c1
[5]
  IC50: > 10 µM
[1]
  IC50: 22.3 µM
[6]
  IC50: 0.181 µM
[2]
  IC50: 0.01 µM
[7]
  IC50: 0.268 µM

## C=CC(=O)Nc1cccc(-n2c(NC(=O)c3cccc(C(F)(F)F)c3)nc3cc(C)ccc32)c1
[4]
  IC50: 1.04 µM
[1]
  IC50: > 50 µM
[6]
  IC50: 0.135 µM
[2]
  IC50: 0.004 µM
[7]
  IC50: 0.272 µM

## Cc1ccc2c(c1)nc(NC(=O)c1cccc(C(F)(F)F)c1)n2[C@H]1CC[C@H](O)CC1
[10]
  IC50: > 8.48 µM
[11]
  IC50: 0.14 µM
[12]
  IC50: > 11.8 µM

## C=CC(=O)NC1CCC(n2c(NC(=O)c3cccc(C(F)(F)F)c3)nc3cc(C)ccc32)C1 (stereo not given)
[1]
  IC50: > 50 µM
[2]
  IC50: 6.81 µM

## C=CC(=O)N1CCCC(n2c(NC(=O)c3cccc(C(F)(F)F)c3)nc3cc(C)ccc32)C1 (stereo not given)
[4]
  IC50: 0.421 µM
[5]
  IC50: > 10 µM
[1]
  IC50: > 50 µM
[6]
  IC50: 0.0247 µM
[2]
  IC50: 0.02 µM
[7]
  IC50: 0.153 µM

## CCOCc1ccc2c(c1)nc(NC(=O)c1cccc(C(F)(F)F)c1)n2[C@H]1CC[C@H](O)CC1
[10]
  IC50: 2.08 µM
[11]
  IC50: 0.47 µM
[12]
  IC50: > 42 µM

## Cc1cccc2nc(NC(=O)c3cccc(C(F)(F)F)c3)n([C@H]3CC[C@H](O)CC3)c12
[10]
  IC50: 0.68 µM
[11]
  IC50: 0.09 µM
[12]
  IC50: 5.27 µM

## C=CC(=O)N[C@H]1CC[C@H](n2c(NC(=O)c3cccc(C(F)(F)F)c3)nc3cc(C)ccc32)CC1
[1]
  IC50: > 50 µM
[2]
  IC50: > 50 µM

## C=CC(=O)Nc1cccc(Nc2nc(Nc3ccc(N4CCN(C(C)=O)CC4)cc3OC)ncc2C(F)(F)F)c1 [ROCILETINIB]
[7]
  IC50: 0.0095 µM

## Cc1cccc2c1nc(NC(=O)c1cccc(C(F)(F)F)c1)n2[C@H]1CC[C@H](O)CC1
[10]
  IC50: 11.8 µM
[11]
  IC50: 1.37 µM
[12]
  IC50: > 50 µM

## Cc1cccc2nc(NC(=O)c3cccc(C(F)(F)F)c3)n([C@@H]3CCCCN(C(=O)/C=C/CN(C)C)C3)c12
[4]
  IC50: 0.0459 µM
[5]
  IC50: 0.351 µM
Cytochrome P450 3A4
  IC50: 22.2 µM
Cytochrome P450 2D6
  IC50: 16.7 µM
Cytochrome P450 2C9
  IC50: 17.6 µM
[13]
  AUC: 4.39 µM·h
[14]
  bioavailability: 40%
[6]
  IC50: 0.00218 µM
[15]
  solubility: 10.5 µM (≈ 5.54 µg/mL)
[16]
  clearance: 57.2 mL/min/kg
[3]
  Drug metabolism: < 5%
[7]
  IC50: 0.0124 µM
[17]
  microsomal CLint: 49 µL/min/mg
[18]
  microsomal CLint: 233 µL/min/mg

## O=C(Nc1nc2ccccc2n1[C@H]1CC[C@H](O)CC1)c1cccc(C(F)(F)F)c1
[10]
  IC50: 2 µM
[11]
  IC50: 0.26 µM
[12]
  IC50: > 50 µM

## C=CC(=O)NCCn1c(NC(=O)c2cccc(C(F)(F)F)c2)nc2cc(C)ccc21
[1]
  IC50: > 50 µM
[2]
  IC50: > 50 µM
